Data from ChEMBL document CHEMBL4257453, “Identification of karanjin isolated from the Indian beech tree as a potent CYP1 enzyme inhibitor with cellular efficacy via screening of a natural product repository” (Medchemcomm, 2018).

Experiments:
Cytochrome P450 1B1 = target: T1, Cytochrome P450 1B1 (Homo sapiens, UniProt Q16678); assay: Inhibition of human recombinant CYP1B1 expressed in HEK293 cells using 7-ethoxyresorufin substrate substrate preincubated for 30 mins followed by substrate addition and measured after 60 mins by fluorescence assay relative to control; assay type: ADME, cell-based
T1 sequence (Q16678 whole entry): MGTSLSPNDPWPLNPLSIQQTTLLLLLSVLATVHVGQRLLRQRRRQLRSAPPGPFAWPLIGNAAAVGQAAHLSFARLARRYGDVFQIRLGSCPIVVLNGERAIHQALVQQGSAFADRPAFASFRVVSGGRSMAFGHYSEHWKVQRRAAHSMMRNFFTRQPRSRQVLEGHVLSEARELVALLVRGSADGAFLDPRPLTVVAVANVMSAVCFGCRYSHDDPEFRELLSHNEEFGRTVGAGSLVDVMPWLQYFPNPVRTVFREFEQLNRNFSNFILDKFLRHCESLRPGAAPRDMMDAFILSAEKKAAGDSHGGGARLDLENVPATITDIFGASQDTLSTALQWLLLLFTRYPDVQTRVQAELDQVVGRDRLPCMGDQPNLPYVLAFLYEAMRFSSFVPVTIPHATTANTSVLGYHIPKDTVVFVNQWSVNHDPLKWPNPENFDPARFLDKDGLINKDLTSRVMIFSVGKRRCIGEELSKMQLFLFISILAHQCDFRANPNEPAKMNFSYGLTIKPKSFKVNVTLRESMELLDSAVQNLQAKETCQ
Procedure, shortened: (§1)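 HEK293 cells adapted to suspension and transiently transfected with pcDNA3.1 plasmids carrying the individual CYP; 100×10^3 cells per well in triplicate. […] Fluorogenic substrate is then added at 5 μM and fluorescence read for 60 min.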

CYP1B1 = target: T2, CYP1B1 (Homo sapiens, UniProt Q16678); assay: Inhibition of recombinant human CYP1B1 expressed in baker's yeast-derived microsomes (Sacchrosomes) at 10 uM using 7-ethoxyresorufin substrate by EROD assay relative to control; assay type: ADME; conditions: probe 7-ethoxyresorufin
T2 sequence (Q16678 whole entry): T1 sequence (Q16678 whole entry)
Procedure, shortened: (§2)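 Yeast microsomes carrying recombinant CYP (Sacchrosomes). […] Substrates per isoform are 7-ethoxyresorufin, 3-cyano-7-ethoxycoumarin, EOMCC or dibenzylfluorescein, read as endpoint fluorescence. Background from compound-only wells without enzyme is subtracted. Independent triplicate runs; α-naphthoflavone positive control.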

Cytochrome P450 2C19 = Cytochrome P450 2C19 (Homo sapiens, UniProt P33261); assay: Inhibition of human recombinant CYP2C19 expressed in HEK293 cells using 3-cyano-7-ethoxycoumarin substrate substrate preincubated for 30 mins followed by substrate addition and measured after 60 mins by fluorescence assay relative to control; assay type: ADME, cell-based; procedure, shortened: as §1
Cytochrome P450 2C19, sequence (P33261 whole entry): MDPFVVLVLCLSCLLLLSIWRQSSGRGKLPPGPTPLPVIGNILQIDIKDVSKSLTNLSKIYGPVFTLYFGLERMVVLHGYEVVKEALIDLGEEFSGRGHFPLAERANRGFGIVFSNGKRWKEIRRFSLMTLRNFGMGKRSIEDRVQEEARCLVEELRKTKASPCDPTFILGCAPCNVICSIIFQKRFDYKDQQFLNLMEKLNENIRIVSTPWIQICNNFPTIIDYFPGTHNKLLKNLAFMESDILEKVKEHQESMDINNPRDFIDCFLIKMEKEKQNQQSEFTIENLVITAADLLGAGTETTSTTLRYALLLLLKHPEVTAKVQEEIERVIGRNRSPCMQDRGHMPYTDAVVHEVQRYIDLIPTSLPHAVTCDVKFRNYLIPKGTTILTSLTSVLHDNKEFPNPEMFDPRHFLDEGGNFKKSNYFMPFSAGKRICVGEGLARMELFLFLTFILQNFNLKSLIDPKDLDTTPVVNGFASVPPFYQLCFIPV

CYP2C9 = CYP2C9 (Homo sapiens, UniProt P11712); assay: Inhibition of recombinant human CYP2C9 expressed in baker's yeast-derived microsomes (Sacchrosomes) at 10 uM using 3-cyano-7-ethoxycoumarin substrate by EROD assay relative to control; assay type: ADME; conditions: probe 3-cyano-7-ethoxycoumarin; procedure, shortened: as §2
CYP2C9, sequence (P11712 whole entry): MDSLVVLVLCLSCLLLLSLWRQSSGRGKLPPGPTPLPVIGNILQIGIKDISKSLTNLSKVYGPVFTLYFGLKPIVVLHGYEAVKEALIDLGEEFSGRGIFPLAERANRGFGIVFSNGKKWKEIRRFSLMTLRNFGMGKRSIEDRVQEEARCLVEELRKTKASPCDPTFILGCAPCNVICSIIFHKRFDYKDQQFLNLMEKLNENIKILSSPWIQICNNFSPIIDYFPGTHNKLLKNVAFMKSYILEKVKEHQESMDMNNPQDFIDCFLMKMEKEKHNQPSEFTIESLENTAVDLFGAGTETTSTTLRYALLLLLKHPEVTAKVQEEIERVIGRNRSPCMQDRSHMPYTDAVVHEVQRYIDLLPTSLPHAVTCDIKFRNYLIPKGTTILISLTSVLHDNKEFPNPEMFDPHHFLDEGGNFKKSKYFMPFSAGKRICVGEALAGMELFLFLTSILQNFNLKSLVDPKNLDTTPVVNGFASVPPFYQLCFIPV

SMILES | IC50 (Cytochrome P450 1B1) [µM] | inhibition at 10 µM (CYP1B1) [%] | IC50 (Cytochrome P450 2C19) [µM] | inhibition at 10 µM (CYP2C9) [%]
COc1c2ccoc2cc2oc(=O)ccc12 [BERGAPTEN] | 15.3 | 20 | > 10 | 4
COc1c2ccoc2c(OC)c2oc(=O)ccc12 [ISOPIMPINELLIN] | 6.38 | 55 | > 10 | 0
